These results are taken from ChEMBL document CHEMBL4364306, “Structure-activity relationships of thiazole and benzothiazole derivatives as selective cannabinoid CB2 agonists with in vivo anti-inflammatory properties” (Eur J Med Chem, 2019).

Experiment [1] deals with T1, Cannabinoid receptor 2 (Homo sapiens, UniProt P34972). Description: Displacement of [3H]CP55940 from recombinant human CB2R expressed in HEK293 cell membranes at 10 uM incubated for 90 mins relative to control.
The species entered for a further experiment is Homo sapiens. Description: Selectivity index, ratio of Ki for recombinant human CB1R expressed in HEK293 cell membranes to Ki for recombinant human CB2R expressed in HEK293 cell membranes. The format is cell-based.
Experiment [2] deals with T2, Cannabinoid receptor 1 (Homo sapiens, UniProt P21554). Description: Agonist activity at N-terminal Flag epitope tagged CB1 (unknown origin) expressed in HTLA cells assessed as increase of beta-arrestin recruitment by Tango assay. The format is cell-based. Put shortly: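 HTLA cells transfected overnight with GPCR Tango constructs, plated at 15,000 cells/well in DMEM with 1% dFBS and allowed to recover at least 6 h. Compounds in Tango buffer (20 mM HEPES, 1x HBSS, pH 7.40) added overnight, full concentration-response up to 30 µM against CP-55,940 as reference agonist. BrightGlo reagent added for 20 min at room temperature in the dark, then luminescence read.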
Background: Activated receptors often draw arrestin, which recruitment assays turn into a signal.

Experiment [3] concerns the target T1, Cannabinoid receptor 2. Description: Agonist activity at N-terminal Flag epitope tagged CB2 (unknown origin) expressed in HTLA cells assessed as increase of beta-arrestin recruitment by Tango assay. The format is cell-based. Put shortly:
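β-arrestin Tango assay: HTLA cells transfected overnight with GPCR tango constructs, plated at 15,000 cells/well in DMEM with 1% dFBS, recovered ≥6 h. Drugs in Tango buffer (20 mM HEPES, 1x HBSS, pH 7.40) added overnight, full concentration-response (maximum 30 µM). BrightGlo reagent, 20 min room temperature in dark, luminescence read.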

Experiment [4] addresses T2, Cannabinoid receptor 1. Description: Displacement of [3H]CP55940 from recombinant human CB1R expressed in HEK293 cell membranes at 10 uM incubated for 90 mins relative to control. On the technique in general: Loss of bound radioactivity is the signal in a displacement assay; it reports binding, not function.
For experiment [5], the target named is T1, Cannabinoid receptor 2. In words: Antagonist activity at N-terminal Flag epitope tagged CB2 (unknown origin) expressed in HTLA cells assessed as decrease in CP55940-induced beta-arrestin recruitment pretreated with non-selective cannabinoid receptor agonist CP55940 for 30 mins and measured after 20 mins by Tango assay. The format is cell-based.
In experiment [6] the target is T2, Cannabinoid receptor 1. In words: Antagonist activity at N-terminal Flag epitope tagged CB1 (unknown origin) expressed in HTLA cells assessed as decrease in CP55940-induced beta-arrestin recruitment pretreated with non-selective cannabinoid receptor agonist CP55940 for 30 mins and measured after 20 mins by Tango assay. The format is cell-based.

The structures appear in SMILES notation. Activity calls are given as the source filed them. The calls are words filed in the database; no cut-off is given here. Where only a bound is given, the exact number is not on record here.

T2 sequence (P21554 whole entry): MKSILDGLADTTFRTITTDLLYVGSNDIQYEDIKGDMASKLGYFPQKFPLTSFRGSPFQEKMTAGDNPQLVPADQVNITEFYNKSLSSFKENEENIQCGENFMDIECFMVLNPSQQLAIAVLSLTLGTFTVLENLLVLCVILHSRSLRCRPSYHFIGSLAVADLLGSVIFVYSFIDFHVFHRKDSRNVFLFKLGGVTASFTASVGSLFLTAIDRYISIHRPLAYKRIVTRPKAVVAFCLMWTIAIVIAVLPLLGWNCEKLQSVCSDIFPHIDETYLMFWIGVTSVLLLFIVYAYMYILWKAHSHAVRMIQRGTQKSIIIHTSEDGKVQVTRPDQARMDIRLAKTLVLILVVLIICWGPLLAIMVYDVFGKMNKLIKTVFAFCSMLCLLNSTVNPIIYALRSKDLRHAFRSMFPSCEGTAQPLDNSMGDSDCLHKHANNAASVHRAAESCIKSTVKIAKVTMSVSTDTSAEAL
T1 sequence (P34972 whole entry): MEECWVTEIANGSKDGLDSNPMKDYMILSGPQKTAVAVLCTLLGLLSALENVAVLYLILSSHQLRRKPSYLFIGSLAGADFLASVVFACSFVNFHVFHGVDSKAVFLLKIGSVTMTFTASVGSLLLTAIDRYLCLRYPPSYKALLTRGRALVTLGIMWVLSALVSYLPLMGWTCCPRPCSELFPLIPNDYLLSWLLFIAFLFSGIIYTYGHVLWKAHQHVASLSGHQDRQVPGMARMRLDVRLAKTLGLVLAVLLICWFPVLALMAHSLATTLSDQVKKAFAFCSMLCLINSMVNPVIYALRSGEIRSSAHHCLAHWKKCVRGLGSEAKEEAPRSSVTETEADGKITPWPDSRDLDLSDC

As a reminder, the EC50 is the midpoint of the concentration-response curve. Consider `CCCCCn1/c(=N/C(=O)c2ccc(C(F)(F)F)cc2)sc2ccccc21`, for which the result on Cannabinoid receptor 2 [1] and at Cannabinoid receptor 1 [4] was Active. Besides, the Ratio Ki in the experiment listed under Homo sapiens was determined as 393. Also, the EC50 at Cannabinoid receptor 1 [2] was greater than 30 µM; on Cannabinoid receptor 2 [3], 2.51 µM; at Cannabinoid receptor 2 [5] it was greater than 30 µM; on Cannabinoid receptor 1 [6], greater than 30 µM.
As to `CCCCNC(=O)c1sc(-c2ccccc2)nc1C`, the outcome at Cannabinoid receptor 2 [1] and at Cannabinoid receptor 1 [4] was Active. Moreover, the 50% effective concentration (EC50) on Cannabinoid receptor 1 [2], on Cannabinoid receptor 2 [3], on Cannabinoid receptor 2 [5] and on Cannabinoid receptor 1 [6] was greater than 30 µM throughout.
As for `Cc1nc(-c2ccccc2)sc1C(=O)NCC1CCCCC1`, the result at Cannabinoid receptor 2 [1] and at Cannabinoid receptor 1 [4] was Active. The EC50 at Cannabinoid receptor 1 [2], at Cannabinoid receptor 2 [3], at Cannabinoid receptor 2 [5] and on Cannabinoid receptor 1 [6] was greater than 30 µM in each case.
As for `O=C(NCc1ccccc1Cl)c1nc2ccccc2s1`, the result at Cannabinoid receptor 2 [1] and at Cannabinoid receptor 1 [4] was Active. In addition, the Ratio Ki in the experiment filed under Homo sapiens was greater than 9. For the same molecule, the EC50 was greater than 30 µM at Cannabinoid receptor 1 [2], 3.31 µM at Cannabinoid receptor 2 [3], greater than 30 µM on Cannabinoid receptor 2 [5] and greater than 30 µM on Cannabinoid receptor 1 [6].
`O=C(Nc1nc2ccccc2s1)c1ccc(C(F)(F)F)cc1`: the outcome at Cannabinoid receptor 2 [1] and at Cannabinoid receptor 1 [4] was Active. Moreover, the EC50 at Cannabinoid receptor 1 [2], at Cannabinoid receptor 2 [3], at Cannabinoid receptor 2 [5] and on Cannabinoid receptor 1 [6] was greater than 30 µM in each case.
Take `Cc1nc(-c2ccccc2)sc1C(=O)NCc1ccccc1Cl`: the outcome on Cannabinoid receptor 2 [1] and on Cannabinoid receptor 1 [4] was Active. The EC50 at Cannabinoid receptor 1 [2], on Cannabinoid receptor 2 [3], at Cannabinoid receptor 2 [5] and on Cannabinoid receptor 1 [6] was greater than 30 µM each time.
In the case of `O=C(Nc1nc2ccccc2s1)C12CC3CC(CC(C3)C1)C2`, the outcome at Cannabinoid receptor 2 [1] and at Cannabinoid receptor 1 [4] was Active. In the experiment listed under Homo sapiens, the Ratio Ki was greater than 36. Also, the concentration giving a half-maximal response (EC50) at Cannabinoid receptor 1 [2], at Cannabinoid receptor 2 [3], on Cannabinoid receptor 2 [5] and on Cannabinoid receptor 1 [6] was greater than 30 µM each time.
As to `Cc1nc(-c2ccccc2)sc1C(=O)NC1CCCCC1`, the result on Cannabinoid receptor 2 [1] and at Cannabinoid receptor 1 [4] was Active. Besides, the EC50 on Cannabinoid receptor 1 [2], at Cannabinoid receptor 2 [3], on Cannabinoid receptor 2 [5] and on Cannabinoid receptor 1 [6] was greater than 30 µM throughout.
For the molecule `O=C(Nc1nc2ccccc2s1)c1cccc2ccccc12`, the result on Cannabinoid receptor 2 [1] and at Cannabinoid receptor 1 [4] was Active. Also, the Ratio Ki in the experiment filed under Homo sapiens was greater than 7. In addition, the EC50 at Cannabinoid receptor 1 [2], at Cannabinoid receptor 2 [3], on Cannabinoid receptor 2 [5] and at Cannabinoid receptor 1 [6] was greater than 30 µM in each case.
Take `Cc1nc(-c2ccccc2)sc1C(=O)NCc1ccccc1F`: the result on Cannabinoid receptor 2 [1] and at Cannabinoid receptor 1 [4] was Active. Moreover, the EC50 on Cannabinoid receptor 1 [2], at Cannabinoid receptor 2 [3], at Cannabinoid receptor 2 [5] and on Cannabinoid receptor 1 [6] was greater than 30 µM throughout.
With `O=C(NC12CC3CC(CC(C3)C1)C2)c1nc2ccccc2s1`, the outcome on Cannabinoid receptor 2 [1] and at Cannabinoid receptor 1 [4] was Active. Further, in the experiment listed under Homo sapiens, the Ratio Ki was greater than 121. Further, the EC50 on Cannabinoid receptor 1 [2], at Cannabinoid receptor 2 [3], at Cannabinoid receptor 2 [5] and on Cannabinoid receptor 1 [6] was greater than 30 µM throughout.
For `O=C(NCC1CCCCC1)c1nc2ccccc2s1`, the outcome at Cannabinoid receptor 2 [1] and at Cannabinoid receptor 1 [4] was Active. Moreover, the Ratio Ki in the experiment listed under Homo sapiens is greater than 7. In addition, the EC50 on Cannabinoid receptor 1 [2], on Cannabinoid receptor 2 [3], at Cannabinoid receptor 2 [5] and on Cannabinoid receptor 1 [6] was greater than 30 µM each time.
Regarding `Cc1ccc(Cn2nc(C(=O)N[C@@H]3C(C)(C)[C@@H]4CC[C@@]3(C)C4)cc2-c2ccc(Cl)c(C)c2)cc1`, on Cannabinoid receptor 1 [4], the result was Active.
On to `Cc1nc(-c2ccccc2)sc1C(=O)NC1CC1`, for which the outcome at Cannabinoid receptor 2 [1] and on Cannabinoid receptor 1 [4] was Active. Besides, the EC50 on Cannabinoid receptor 1 [2], at Cannabinoid receptor 2 [3], on Cannabinoid receptor 2 [5] and on Cannabinoid receptor 1 [6] was greater than 30 µM throughout.
Regarding `Cc1nc(C)c(C(=O)NCc2ccccc2)s1`, the outcome on Cannabinoid receptor 2 [1] and on Cannabinoid receptor 1 [4] was Active. For the same molecule, the EC50 at Cannabinoid receptor 1 [2], at Cannabinoid receptor 2 [3], at Cannabinoid receptor 2 [5] and on Cannabinoid receptor 1 [6] was greater than 30 µM each time.
Turning to `O=C(Nc1cccc2ccccc12)c1nc2ccccc2s1`, the outcome on Cannabinoid receptor 2 [1] and at Cannabinoid receptor 1 [4] was Active. Further, the concentration for a half-maximal effect (EC50) at Cannabinoid receptor 1 [2], on Cannabinoid receptor 2 [3], on Cannabinoid receptor 2 [5] and at Cannabinoid receptor 1 [6] was greater than 30 µM in each case.
In the case of `Cc1nc(-c2ccccc2)sc1C(=O)NCc1ccccc1`, the outcome on Cannabinoid receptor 2 [1] and at Cannabinoid receptor 1 [4] was Active. Also, the EC50 on Cannabinoid receptor 1 [2], at Cannabinoid receptor 2 [3], on Cannabinoid receptor 2 [5] and at Cannabinoid receptor 1 [6] was greater than 30 µM throughout.
Consider `Cc1nc(-c2ccccc2)sc1C(=O)NC1CCCC1`, for which the outcome on Cannabinoid receptor 2 [1] and on Cannabinoid receptor 1 [4] was Active. The concentration giving a half-maximal response (EC50) on Cannabinoid receptor 1 [2], at Cannabinoid receptor 2 [3], on Cannabinoid receptor 2 [5] and at Cannabinoid receptor 1 [6] was greater than 30 µM each time.
As for `O=C(Nc1nc2ccccc2s1)c1cccc(C(F)(F)F)c1`, the result on Cannabinoid receptor 2 [1] and at Cannabinoid receptor 1 [4] was Active. Moreover, the EC50 on Cannabinoid receptor 1 [2], on Cannabinoid receptor 2 [3], on Cannabinoid receptor 2 [5] and on Cannabinoid receptor 1 [6] was greater than 30 µM each time.
`Cc1nc(-c2ccccc2)sc1C(=O)NCc1ccc(F)cc1`: the result at Cannabinoid receptor 2 [1] and on Cannabinoid receptor 1 [4] was Active. Moreover, the EC50 at Cannabinoid receptor 1 [2], on Cannabinoid receptor 2 [3], on Cannabinoid receptor 2 [5] and at Cannabinoid receptor 1 [6] was greater than 30 µM throughout.
As to `Cc1nc(C)c(C(=O)NC2CCCc3ccccc32)s1` (stereo not given), the result on Cannabinoid receptor 2 [1] and at Cannabinoid receptor 1 [4] was Active. Further, the EC50 on Cannabinoid receptor 1 [2] was greater than 30 µM; at Cannabinoid receptor 2 [3], greater than 30 µM; at Cannabinoid receptor 2 [5] it was 0.437 µM; at Cannabinoid receptor 1 [6] it was 1.17 µM.
Turning to `O=C(Nc1ccc2ccccc2c1)c1nc2ccccc2s1`, the result on Cannabinoid receptor 2 [1] and at Cannabinoid receptor 1 [4] was Active. Further, the EC50 at Cannabinoid receptor 1 [2], on Cannabinoid receptor 2 [3], at Cannabinoid receptor 2 [5] and at Cannabinoid receptor 1 [6] was greater than 30 µM in each case.
With `CCCCCCNC(=O)c1sc(-c2ccccc2)nc1C`, the outcome on Cannabinoid receptor 2 [1] and on Cannabinoid receptor 1 [4] was Active. For the same molecule, the EC50 on Cannabinoid receptor 1 [2], on Cannabinoid receptor 2 [3], at Cannabinoid receptor 2 [5] and on Cannabinoid receptor 1 [6] was greater than 30 µM each time.
For `O=C(NCc1ccccc1)c1nc2ccccc2s1`, the outcome at Cannabinoid receptor 2 [1] and on Cannabinoid receptor 1 [4] was Active. The EC50 on Cannabinoid receptor 1 [2], on Cannabinoid receptor 2 [3], at Cannabinoid receptor 2 [5] and on Cannabinoid receptor 1 [6] was greater than 30 µM throughout.
